Compound activity from PubChem.
Only some compounds are listed: those with a hit (about 12% of all), similar ones and a draw of the others.
Diaphorase inh: inhibits diaphorase or chemically oxidizes, flagging diaphorase assay artifacts | inhibition, % at 20 µM | diaphorase resazurin-to-resorufin fluorescence, NADH, 16 min; bacterial (C. kluyveri) enzyme, not human | 190,000 tested, 0.69% active;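 active means primary screen inhibition at 20 µM above a set limit, cut at about 50% in these data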
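Detection: fluorescence of resorufin formed from resazurin, Ex 544/Em 590 nm; test system: Clostridium kluyveri diaphorase enzyme; amount: 0.14 U/mL diaphorase, enzyme working solution; times: 16-min room-temperature incubation before reading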
Diaphorase act: activates diaphorase or chemically reduces, flagging diaphorase assay artifacts. Diaphorase/resazurin coupled assay, resorufin fluorescence, 16 min; hits give high values; 1 = vehicle wells, 0 = NADH-free wells. 190,000 tested, 0.005% active. activation factor at 20 µM;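 active means diaphorase activity raised at least twofold by the compound at 20 µM; inactive means activation factor below 2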
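System – purified diaphorase enzyme from Clostridium kluyveri · Input – enzyme 0.07 U/mL final · Also added – final NADH 0.114 mM, resazurin 0.1 mM · Measured by – fluorescence of resorufin, 544 nm excitation, 590 nm emission · Timing – 16 min enzyme reaction, ambient temperature · Measure – resorufin increase flagging diaphorase activators or reducers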
WT yeast gro inh: growth inhibition of WT yeast, mitochondrial fusion screen. mitochondrial fusion phenotypic screen, WT strain. inhibition, % at 10 µM. 190,000 tested, 2.1% active. AID 1362; in the data active means inhibition above about 58%; tested in S. cerevisiae
L major viab: reduces viability of Leishmania major promastigotes. resazurin fluorescence viability. inhibition, % at 10 µM. 200,000 tested, 9% active; in the data active means inhibition above about 50%;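 further: promastigotes grown with compound for 44 hours at 28 °C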
ROMK mod: human ROMK K+ channel modulation, primary screen | P48048 | Tet-inducible ROMK, thallium flux fluorescence; actives lie on both sides | B-score at 10 µM | 130,000 tested, 2% active;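 active means signal ratio slope over the read window, or its plate-corrected B-score, at least 3 SD from the plate mean, either direction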;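 further: B-score of the F/F0 ratio slope over 7 to 12 s after thallium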
Cl transport mod: KCC2 (human) Cl- transport modulation. AID 1456. 190,000 tested, 2.2% active. B-score of Tl+ flux slope (higher = more flux/activation; lower = inhibition) at 10 µM. Q9H2X9. KCC2 cells, thallium flux FluoZin-2 fluorescence;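 active means thallium flux slope and its plate-corrected score both differing from the plate sample mean at a set confidence after two filtering rounds, in either direction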;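 further: slope of fluorescence scaled to starting intensity during 10 to 20 s after thallium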
Target sequence (Q9H2X9 whole entry, looked up): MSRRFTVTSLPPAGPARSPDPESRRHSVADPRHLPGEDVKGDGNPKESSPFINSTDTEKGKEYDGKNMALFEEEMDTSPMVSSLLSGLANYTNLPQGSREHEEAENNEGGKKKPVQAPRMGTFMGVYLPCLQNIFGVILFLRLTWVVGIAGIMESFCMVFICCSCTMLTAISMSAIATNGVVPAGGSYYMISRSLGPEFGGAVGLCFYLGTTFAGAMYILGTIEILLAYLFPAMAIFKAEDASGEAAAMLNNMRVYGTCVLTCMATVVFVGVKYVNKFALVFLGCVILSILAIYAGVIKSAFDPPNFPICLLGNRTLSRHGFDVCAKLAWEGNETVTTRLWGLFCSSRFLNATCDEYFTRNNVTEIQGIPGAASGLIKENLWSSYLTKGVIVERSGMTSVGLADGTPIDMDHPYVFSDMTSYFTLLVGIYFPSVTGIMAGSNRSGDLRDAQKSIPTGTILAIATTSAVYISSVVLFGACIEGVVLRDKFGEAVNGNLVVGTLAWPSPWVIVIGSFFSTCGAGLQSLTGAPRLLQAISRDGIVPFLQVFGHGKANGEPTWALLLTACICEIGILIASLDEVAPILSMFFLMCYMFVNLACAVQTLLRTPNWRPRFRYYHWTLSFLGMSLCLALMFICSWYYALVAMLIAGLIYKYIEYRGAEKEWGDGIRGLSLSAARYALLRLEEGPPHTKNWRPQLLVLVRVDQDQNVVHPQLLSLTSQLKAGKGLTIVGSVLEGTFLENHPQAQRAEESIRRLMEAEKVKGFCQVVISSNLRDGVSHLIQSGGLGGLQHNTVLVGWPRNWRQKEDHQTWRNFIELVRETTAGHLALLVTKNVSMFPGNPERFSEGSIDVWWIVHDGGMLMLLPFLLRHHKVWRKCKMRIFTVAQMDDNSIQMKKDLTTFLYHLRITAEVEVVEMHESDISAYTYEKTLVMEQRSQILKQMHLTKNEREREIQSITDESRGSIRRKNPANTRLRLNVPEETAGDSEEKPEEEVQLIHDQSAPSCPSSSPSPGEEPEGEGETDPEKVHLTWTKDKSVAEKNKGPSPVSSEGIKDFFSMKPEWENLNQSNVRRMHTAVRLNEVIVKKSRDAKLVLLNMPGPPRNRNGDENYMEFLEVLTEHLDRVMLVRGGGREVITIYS
KCC2 secondary: confirmation of human KCC2 transport modulators | shares compounds with Cl transport mod | HEK293-KCC2, thallium flux, FluoZin2 fluorescence; hits give high values | normalised thallium flux (F/F0 slope) at 10 µM | 3,700 tested, 15% active;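 active means thallium flux slope above the same plate's solvent-only control mean plus 3 SD; inconclusive means the two replicate wells disagree; inactive means no significant difference from solvent-only control wells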
KCC2 bumet counter: thallium flux persisting under bumetanide in KCC2 cells, counter-screen secondary assay | HEK293-KCC2 + bumetanide/ouabain, thallium flux FluoZin2; hits give high values | 3,700 tested, 49% active | normalized thallium flux at 10 µM | shares compounds with Cl transport mod;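 active means thallium entry rate above the same plate's blocked-transporter control wells by more than 3 SD; inconclusive means the two repeat wells disagree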;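 further: raw slope of fluorescence over initial fluorescence between 10 and 20 s after thallium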
KCC2 sec2: KCC2 (human) modulation, second secondary assay. shares compounds with Cl transport mod. HEK293-KCC2, thallium flux FluoZin2 fluorescence; actives lie on both sides; F/F0 rise rate, 10–20 s post-thallium. normalized thallium flux at 10 µM. 3,700 tested, 23% active;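 active means thallium flux slope more than 3 SD above or below the plate's solvent-only control mean, mostly below; inconclusive means the two repeat wells disagreed; inactive means no significant shift from solvent-only controls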
HEK counter1: acts in parental HEK cells, KCC2 counter-screen; shares compounds with Cl transport mod; HEK293 parental cells, thallium flux FluoZin2, ouabain; baseline-ratio fluorescence slope, 10–20 s after thallium; thallium flux rate (normalised fluorescence) at 10 µM; 3,700 tested, 46% active; AID 1716;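 active means thallium flux rate significantly above the same plate's solvent-only control wells, beyond their mean plus 3 SD; inconclusive means the two replicate wells gave conflicting results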
KCC2 ouabain: modulates human KCC2 on retest with ouabain; shares compounds with Cl transport mod; HEK293-KCC2, thallium flux FluoZin2 fluorescence; bidirectional: low = inhibitor, high = activator; raw Tl+ flux slope (below DMSO = inhibition, above = activation) at 10 µM; 3,700 tested, 48% active;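 active means thallium flux slope beyond 3 SD from same-plate DMSO control mean in most replicates, usually higher, sometimes lower; inconclusive means repeat tests gave conflicting results; inactive means no significant difference from controls in most replicates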;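 further: slope of initial-normalized fluorescence between seconds 10 and 20 after thallium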
HEK counter2: parental HEK flux effect, counter-screen 2; shares compounds with Cl transport mod; AID 1718; thallium flux slope at 10 µM; 3,700 tested, 33% active; HEK293 parental, thallium flux FluoZin-2 fluorescence slope;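 active means thallium flux slope above the same plate's solvent-control mean plus 3 SD in both duplicate wells; inconclusive means duplicate wells that disagreed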;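 further: run without ouabain in cells lacking the KCC2 cotransporter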
Numbers stand for hits; n = inactive; u = inconclusive; x = no result given.

SMILES | Diaphorase inh | Diaphorase act | WT yeast gro inh | L major viab | ROMK mod | Cl transport mod | KCC2 secondary | KCC2 bumet counter | KCC2 sec2 | HEK counter1 | KCC2 ouabain | HEK counter2
CCCN1C(=O)c2ccc(C(=O)Nc3nccs3)cc2C1=O | n | n | n | n | n | 6 | n | u | n | n | n | n
CCOc1ccc(-c2ccc(SCC(=O)Nc3nnc(CC)s3)nn2)cc1 | n | n | n | n | n | 4 | n | 0.0078 | n | 0.01 | u | 0.013
CNC(=S)N/N=C/c1c(Cl)cccc1Cl | n | n | n | n | n | 5.4 | n | 0.014 | n | 0.016 | n | 0.013
Fc1ccc(NC(=S)Nc2ccc(F)c(Cl)c2)cc1Cl | n | n | n | 97 | n | -4.3 | n | n | u | 0.0059 | 0.013 | u
CC(C)Oc1cccc(C(=O)C2CCCN(C(=O)c3noc4c3CCCC4)C2)c1 (centres undefined) | n | n | n | n | n | n | x | x | x | x | x | x
COc1ccc(/C=N/NC(=S)SC)cc1OC | n | n | 61 | n | n | 38 | u | 0.076 | 0.063 | 0.053 | 0.073 | 0.055
Clc1ccc(NNc2ccnc3cc(Cl)ccc23)cc1 | n | n | n | n | x | x | x | x | x | x | x | x
CCn1c(SCC(=O)Nc2ccc(Cl)cc2)nc2nc3c(cc2c1=O)CCCC3 | n | n | n | n | x | 4.8 | u | 0.015 | n | 0.013 | u | 0.013
CC1=C(C(=O)Nc2ccccc2)C(c2ccco2)C(C#N)=C(SCc2ccccc2)N1 (centres undefined) | n | n | n | n | n | x | n | n | n | n | n | n
Cc1ccc(/C=C2\SC(=S)N(c3c(C)n(C)n(-c4ccccc4)c3=O)C2=O)cc1 | n | n | n | n | n | -3.92 | n | u | 0.0255 | n | 0.0145 | n
Cc1[nH]n(-c2ccccc2)c(=O)c1/C=N/N(c1ccccc1)c1ccccc1 | n | n | n | n | n | 68 | u | 0.11 | 0.072 | 0.063 | 0.088 | 0.061
Cc1nc(NC(=S)Nc2ccccc2)sc1C | n | n | n | n | n | 16 | n | 0.063 | 0.05 | 0.032 | 0.05 | 0.035
O=C(c1cc2ccccc2oc1=O)N(Cc1cccc(Br)c1)C1CCS(=O)(=O)C1 (centres undefined) | x | x | x | x | x | n | x | x | x | x | x | x
CCOC(=O)/C(C)=N/NC(=O)c1ccc([N+](=O)[O-])cc1 | n | n | n | n | n | 23 | 0.0094 | 0.032 | 0.038 | 0.034 | 0.039 | 0.025
CC(C)NC(=O)NC(=O)COC(=O)c1ccc(F)cc1F | n | n | n | n | x | n | x | x | x | x | x | x
O=C1c2ccccc2NC(c2ccc(Cl)cc2Cl)N1O (centres undefined) | n | n | n | 70 | x | 3.8 | n | 0.021 | n | 0.0095 | n | n
Cc1[nH]n(-c2ccccc2)c(=O)c1C=Nc1cccc(F)c1 | x | x | x | x | x | 4.6 | n | 0.033 | n | 0.016 | n | u
COc1ccccc1NC(=O)c1oc2ccc(C)cc2c1C | n | n | x | n | x | -4.7 | n | n | n | n | n | n
S=c1[nH]nc(CSCc2ccccc2Cl)n1C1CCCCC1 | n | n | 74 | n | n | 27 | n | 0.031 | u | 0.029 | 0.028 | 0.02
CC1=NC(C)(C)Cc2cc(C)c(C)cc21 | n | n | n | n | n | n | x | x | x | x | x | x
S=c1[nH]nc(Nc2cccc(Cl)c2)s1 | n | n | n | n | n | -5.8 | n | n | 0.02 | n | u | n
O=[N+]([O-])c1ccc(-c2nc(=S)c3c(o2)CCCC3)cc1 | n | n | n | n | n | 34 | 0.018 | 0.027 | n | 0.033 | 0.042 | 0.016
CSc1cccc(NC(=O)N2CCCC(CNS(=O)(=O)Cc3ccccc3)C2)c1 (centres undefined) | n | n | n | n | n | n | x | x | x | x | x | x
Oc1c(Br)cc(Br)cc1/C=N/NC(=S)N[C@H]1CC2C=CC1C2 (some centres undefined) | x | x | x | x | x | 4.76 | n | 0.014 | n | 0.0102 | u | n
N#Cc1c(-c2ccc(Br)cc2)cc(-c2cccnc2)nc1N | n | n | n | n | n | n | x | x | x | x | x | x
SMILES | Diaphorase inh | Diaphorase act | WT yeast gro inh | L major viab | ROMK mod | Cl transport mod | KCC2 secondary | KCC2 bumet counter | KCC2 sec2 | HEK counter1 | KCC2 ouabain | HEK counter2
CN(C)C=Nc1ncc2c3ccccc3n(Cc3ccccc3)c2c1C#N | n | n | n | n | x | n | x | x | x | x | x | x
CCO[C@H]1OC(C(=O)N2CCN(Cc3ccc4c(c3)OCO4)CC2)=C[C@@H](c2ccc(Br)cc2)[C@@H]1CCCO | n | n | n | n | x | n | x | x | x | x | x | x
CCCC(=O)Nc1ccc(NC(=O)c2cccs2)cn1 | n | n | n | n | x | n | x | x | x | x | x | x
Cc1cc(OCC(=O)N2CCCC2)ccc1Cl | n | n | n | n | x | n | x | x | x | x | x | x
CC(C)(C)c1nnc(NC(=O)c2cccnc2)s1 | n | n | n | n | n | n | x | x | x | x | x | x
c1cncc(-c2nnc(SCc3cccc4ccccc34)o2)c1 | n | n | n | n | x | -4.3 | n | n | n | n | n | n
COc1ccc(/C=N/NC(=S)Nc2ccccc2)cc1 | n | n | n | n | n | 9.1 | n | 0.031 | n | 0.01 | u | n
Cc1ccc(O)c(C2=NNC(c3ccc(Cl)cc3)C2)c1 (centres undefined) | x | x | x | x | x | 8.55 | n | 0.0156 | n | 0.0134 | n | u
COc1cc(CNn2c(C)n[nH]c2=S)cc(Br)c1OCc1ccc(F)cc1 | n | n | n | n | n | n | x | x | x | x | x | x
Cc1ccc(C(=O)CSc2nnc3c4ccccc4nc(C(C)(C)C)n23)cc1 | n | n | n | n | n | 16 | 0.014 | 0.043 | n | 0.019 | 0.032 | 0.012
Cc1ccccc1N=C1NC(=O)/C(=C/c2cccnc2)S1 | x | x | x | x | x | n | x | x | x | x | x | x
CCc1ccc(Nc2nnc(SC3CCOC3=O)s2)cc1 (centres undefined) | n | n | n | n | x | -5.3 | n | u | 0.023 | n | u | n
Cc1cc(=O)n2[nH]c(SCc3ccccc3)nc2n1 | n | n | n | n | n | n | x | x | x | x | x | x
